Activity calls are given as the source filed them. No cut-off for these calls is given here.
Assays:
RPMI-8226 [1] = assay: Anticancer activity against human RPMI8226 cells assessed as cell growth at 10 uM after 48 hrs by SRB assay; assay type: functional; conditions: RPMI-8226, 48 h, read-out: Activity
Procedure, shortened: (§1)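 NCI primary screen: compound added at a single concentration of 10^-5 M to the human tumor cell line panel, 48 h incubation, end-point by sulforhodamine B protein staining read spectrophotometrically. Result expressed as percent growth of treated cells relative to untreated control cells.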

NCI60 = assay: Anticancer activity against human NCI60 cells assessed as cell growth inhibition after 48 hrs by SRB assay; assay type: functional, cell-based
Procedure, shortened: (§2)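 NCI full panel of about 60 human tumor cell lines, five 10-fold dilutions from 10^-4 to 10^-8 M, 48 h continuous exposure, SRB protein assay read spectrophotometrically. Percent growth from time-zero, untreated-control and treated absorbances. GI50 is the molar concentration giving 50% net growth inhibition, TGI total inhibition, LC50 50% net cell death. Mean graph midpoints include insensitive lines at the top concentration.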

[2] = Anticancer activity against human NCI60 cells assessed as cell growth at 10 uM after 48 hrs by SRB assay; assay type: functional; conditions: NCI60, 48 h, read-out: Activity; procedure, shortened: as §1
UO-31 = assay: Anticancer activity against human UO31 cells assessed as cell growth at 10 uM after 48 hrs by SRB assay; assay type: functional; conditions: UO-31, 48 h, read-out: Activity; procedure, shortened: as §1
OVCAR-4 = assay: Growth inhibition of human OVCAR4 cells after 48 hrs by SRB assay; assay type: functional; conditions: OVCAR-4, 48 h; procedure, shortened: as §2
PC-3 = assay: Growth inhibition of human PC3 cells after 48 hrs by SRB assay; assay type: functional; conditions: PC-3, 48 h; procedure, shortened: as §2
SNB-19 = assay: Growth inhibition of human SNB19 cells after 48 hrs by SRB assay; assay type: functional; conditions: SNB-19, 48 h; procedure, shortened: as §2
UACC-62 = assay: Growth inhibition of human UACC62 cells after 48 hrs by SRB assay; assay type: functional; conditions: UACC-62, 48 h; procedure, shortened: as §2
MCF7 = assay: Growth inhibition of human MCF7 cells after 48 hrs by SRB assay; assay type: functional; conditions: MCF7, 48 h; procedure, shortened: as §2
MDA-MB-435 = assay: Growth inhibition of human MDA-MB-435 cells after 48 hrs by SRB assay; assay type: functional; conditions: MDA-MB-435, 48 h; procedure, shortened: as §2
[3] = Growth inhibition of human NCI-ADR-RES cells after 48 hrs by SRB assay; assay type: functional; procedure, shortened: as §2
ACHN = assay: Growth inhibition of human ACHN cells after 48 hrs by SRB assay; assay type: functional; procedure, shortened: as §2
SF-295 [4] = assay: Growth inhibition of human SF295 cells after 48 hrs by SRB assay; assay type: functional; conditions: SF-295, 48 h; procedure, shortened: as §2
BT-549 = assay: Growth inhibition of human BT549 cells after 48 hrs by SRB assay; assay type: functional; conditions: BT-549, 48 h; for TGI: read-out: pTGI (converted); procedure, shortened: as §2
HCT-116 = assay: Growth inhibition of human HCT116 cells after 48 hrs by SRB assay; assay type: functional; conditions: HCT-116, 48 h; procedure, shortened: as §2
SF-539 = assay: Growth inhibition of human SF539 cells after 48 hrs by SRB assay; assay type: functional; conditions: SF-539, 48 h; procedure, shortened: as §2
SNB-75 [5] = assay: Anticancer activity against human SNB75 cells assessed as cell growth at 10 uM after 48 hrs by SRB assay; assay type: functional; conditions: SNB-75, 48 h, read-out: Activity; procedure, shortened: as §1
NCI-H23 = assay: Growth inhibition of human NCI-H23 cells after 48 hrs by SRB assay; assay type: functional; conditions: NCI-H23, 48 h; procedure, shortened: as §2
T47D = assay: Growth inhibition of human T47D cells after 48 hrs by SRB assay; assay type: functional; procedure, shortened: as §2
HOP-92 [6] = assay: Growth inhibition of human HOP92 cells after 48 hrs by SRB assay; assay type: functional; conditions: HOP-92, 48 h; procedure, shortened: as §2
U-251 = assay: Growth inhibition of human U251 cells after 48 hrs by SRB assay; assay type: functional; conditions: U-251, 48 h; for TGI: read-out: pTGI (converted); procedure, shortened: as §2
HOP-92 [7] = assay: Anticancer activity against human HOP92 cells assessed as cell growth at 10 uM after 48 hrs by SRB assay; assay type: functional; conditions: HOP-92, 48 h, read-out: Activity; procedure, shortened: as §1
RPMI-8226 [8] = assay: Growth inhibition of human RPMI8226 cells after 48 hrs by SRB assay; assay type: functional; conditions: RPMI-8226, 48 h; procedure, shortened: as §2
HL-60(TB) = assay: Growth inhibition of human HL-60(TB) cells after 48 hrs by SRB assay; assay type: functional; conditions: HL-60, 48 h
Procedure, shortened: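 NCI 60-cell-line screen, five 10-fold dilutions of the compound, 48-h continuous drug exposure. Cell growth is measured with the sulforhodamine B protein stain and read spectrophotometrically against untreated controls and a time-zero plate (Tz). GI50 is the molar concentration giving 50% net growth inhibition. Values outside the tested range are reported as above or below the extreme concentration.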

SNB-75 [9] = assay: Growth inhibition of human SNB75 cells after 48 hrs by SRB assay; assay type: functional; conditions: SNB-75, 48 h; procedure, shortened: as §2
KM12 = assay: Growth inhibition of human KM12 cells after 48 hrs by SRB assay; assay type: functional; conditions: KM12, 48 h; procedure, shortened: as §2
SK-MEL-28 = assay: Growth inhibition of human SK-MEL-28 cells after 48 hrs by SRB assay; assay type: functional; conditions: SK-MEL-28, 48 h; procedure, shortened: as §2
DU-145 = assay: Growth inhibition of human DU145 cells after 48 hrs by SRB assay; assay type: functional; conditions: DU-145, 48 h; procedure, shortened: as §2
SR = assay: Anticancer activity against human SR cells assessed as cell growth at 10 uM after 48 hrs by SRB assay; assay type: functional; conditions: read-out: Activity; procedure, shortened: as §1
A498 = assay: Growth inhibition of human A498 cells after 48 hrs by SRB assay; assay type: functional; conditions: A498, 48 h; procedure, shortened: as §2
NCI-H226 = assay: Growth inhibition of human NCI-H226 cells after 48 hrs by SRB assay; assay type: functional; conditions: NCI-H226, 48 h; procedure, shortened: as §2
SW-620 = assay: Growth inhibition of human SW620 cells after 48 hrs by SRB assay; assay type: functional; conditions: SW-620, 48 h; procedure, shortened: as §2
LOX IMVI = assay: Growth inhibition of human LOXIMVI cells after 48 hrs by SRB assay; assay type: functional; procedure, shortened: as §2
OVCAR-3 = assay: Growth inhibition of human OVCAR-3 cells after 48 hrs by SRB assay; assay type: functional; conditions: OVCAR-3, 48 h; procedure, shortened: as §2
SF-295 [10] = assay: Anticancer activity against human SF295 cells assessed as cell growth at 10 uM after 48 hrs by SRB assay; assay type: functional; conditions: SF-295, 48 h, read-out: Activity; procedure, shortened: as §1
RXF 393 = assay: Anticancer activity against human RXF393 cells assessed as cell growth at 10 uM after 48 hrs by SRB assay; assay type: functional; conditions: RXF 393, 48 h, read-out: Activity; procedure, shortened: as §1

SMILES: CCOC(=O)c1ccc(NC(=O)COc2ccc(Cl)cc2/C=C2\SC(=S)N(Nc3nc4ccccc4s3)C2=O)cc1
- growth at 10 µM (RPMI-8226 [1]): 20%
- growth inhibition (GI) (NCI60): inactive
- growth at 10 µM [2]: 74.7%

SMILES: COc1ccc(NC(=O)COc2ccc(/C=C3\SC(=S)N(Nc4nc5ccccc5s4)C3=O)cc2OC)cc1
- growth at 10 µM (UO-31): 78.6%
- growth inhibition (GI) (NCI60): inactive
- growth at 10 µM [2]: 107%

SMILES: COc1ccc(NC(=O)COc2ccc(Cl)cc2/C=C2\S/C(=N/c3nc4ccc(C)cc4s3)NC2=O)cc1
- GI50 (OVCAR-4): 6.03 µM
- TGI (OVCAR-4; read-out: pTGI): > 100 µM
- GI50 (PC-3): 4.9 µM
- TGI (PC-3; read-out: pTGI): > 100 µM
- GI50 (SNB-19): 5.5 µM
- TGI (SNB-19; read-out: pTGI (converted)): 25.1 µM
- GI50 (UACC-62): 5.37 µM
- TGI (UACC-62; read-out: pTGI (converted)): 39.8 µM
- GI50 (MCF7): 4.27 µM
- TGI (MCF7; read-out: pTGI): > 100 µM
- GI50 (MDA-MB-435): 10 µM
- TGI (MDA-MB-435; read-out: pTGI (converted)): 34.7 µM
- GI50 [3]: 6.76 µM
- TGI ([3]; read-out: pTGI): > 100 µM
- GI50 (ACHN): 6.46 µM
- TGI (ACHN; read-out: pTGI (converted)): 66.1 µM
- growth inhibition (GI) (NCI60): Active
- GI50 (SF-295 [4]): 3.39 µM
- TGI (SF-295 [4]; read-out: pTGI (converted)): 15.5 µM
- GI50 (BT-549): 6.03 µM
- TGI (BT-549): 27.5 µM
- GI50 (HCT-116): 4.57 µM
- TGI (HCT-116; read-out: pTGI (converted)): 34.7 µM
- GI50 (SF-539): 1.78 µM
- TGI (SF-539; read-out: pTGI (converted)): 3.63 µM
- growth at 10 µM [2]: -36.9%
- growth at 10 µM (SNB-75 [5]): -86.5%
- GI50 (NCI-H23): 7.76 µM
- TGI (NCI-H23; read-out: pTGI (converted)): 25.1 µM
- GI50 (T47D): 4.79 µM
- TGI (T47D; read-out: pTGI): > 100 µM
- GI50 (HOP-92 [6]): 0.457 µM
- TGI (HOP-92 [6]; read-out: pTGI (converted)): 10.2 µM
- GI50 (U-251): 5.01 µM
- TGI (U-251): 20 µM

SMILES: Cc1ccc2nc(/N=C3\NC(=O)/C(=C/c4cc(Cl)ccc4OCC(N)=O)S3)sc2c1
- growth inhibition (GI) (NCI60): inactive
- growth at 10 µM (HOP-92 [7]): 51.4%
- growth at 10 µM [2]: 91.8%

SMILES: COc1ccc(NC(=O)COc2ccc(Cl)cc2/C=C2\SC(=S)N(Nc3nc4ccccc4s3)C2=O)cc1
- GI50 (RPMI-8226 [8]): 5.37 µM
- TGI (RPMI-8226 [8]; read-out: pTGI (converted)): 12.9 µM
- GI50 (HL-60(TB)): 2.29 µM
- TGI (HL-60(TB); read-out: pTGI (converted)): 6.92 µM
- GI50 (SNB-75 [9]): 1.58 µM
- TGI (SNB-75 [9]; read-out: pTGI (converted)): 9.55 µM
- GI50 (KM12): 2.24 µM
- TGI (KM12; read-out: pTGI (converted)): 4.9 µM
- GI50 (SK-MEL-28): 2.19 µM
- TGI (SK-MEL-28; read-out: pTGI (converted)): 4.47 µM
- growth inhibition (GI) (NCI60): Active
- GI50 (DU-145): 2.09 µM
- TGI (DU-145; read-out: pTGI (converted)): 3.98 µM
- growth at 10 µM (SR): -71.5%
- GI50 (BT-549): 3.02 µM
- TGI (BT-549): 8.91 µM
- GI50 (A498): 2.57 µM
- TGI (A498; read-out: pTGI (converted)): 5.75 µM
- GI50 (NCI-H226): 2.95 µM
- TGI (NCI-H226; read-out: pTGI (converted)): 6.92 µM
- GI50 (SW-620): 2.45 µM
- TGI (SW-620; read-out: pTGI (converted)): 6.31 µM
- GI50 (LOX IMVI): 1.66 µM
- TGI (LOX IMVI; read-out: pTGI (converted)): 3.24 µM
- growth at 10 µM [2]: 50.4%
- GI50 (OVCAR-3): 2 µM
- TGI (OVCAR-3; read-out: pTGI (converted)): 3.72 µM
- GI50 (U-251): 2.95 µM
- TGI (U-251): 9.33 µM

SMILES: Cc1ccc2nc(/N=C3\NC(=O)/C(=C/c4ccc(Cl)cc4)S3)sc2c1
- growth inhibition (GI) (NCI60): inactive
- growth at 10 µM (SF-295 [10]): 4.01%
- growth at 10 µM [2]: 56.5%

SMILES: CCN(CC)c1ccc(/C=C2\S/C(=N/c3nc4ccc(C)cc4s3)NC2=O)cc1
- growth inhibition (GI) (NCI60): inactive
- growth at 10 µM (SF-295 [10]): 22.5%
- growth at 10 µM [2]: 69%

SMILES: COc1ccc(/C=C2\S/C(=N/c3nc4ccc(C)cc4s3)NC2=O)cc1
- growth at 10 µM (UO-31): 80.4%
- growth inhibition (GI) (NCI60): inactive
- growth at 10 µM [2]: 106%

SMILES: COc1cc(/C=C2\SC(=S)N(Nc3nc4ccccc4s3)C2=O)ccc1O
- growth at 10 µM (RXF 393): -0.71%
- growth inhibition (GI) (NCI60): inactive
- growth at 10 µM [2]: 97.7%

SMILES: CCN(CC)c1ccc(/C=C2\SC(=S)N(Nc3nc4ccccc4s3)C2=O)cc1
- growth at 10 µM (UO-31): 77.3%
- growth inhibition (GI) (NCI60): inactive
- growth at 10 µM [2]: 98.5%

— ChEMBL document CHEMBL1275294, “Synthesis and anticancer activity evaluation of 4-thiazolidinones containing benzothiazole moiety” (2010)
